Laboratory results as given in ChEMBL document CHEMBL4049387, “Combination of l-Carnitine with Lipophilic Linkage-Donating Gemcitabine Derivatives as Intestinal Novel Organic Cation Transporter 2-Targeting Oral Prodrugs” (J Med Chem, 2017).

How the values were obtained:
[1] = Tmax in Wistar rat at 50 mg/kg, po administered as single dose by UPLC-MS/MS method; type: ADME, organism-based; details: in vivo
In short: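 Wistar rats, six per group, single oral dose equivalent to 50 mg/kg gemcitabine; separate group given gemcitabine iv at 7.5 mg/kg. Oral sampling at 5, 10, 15, 30 min and 1, 2, 4, 6, 8, 12, 24 h; iv at 15, 30 min and 2, 4, 8, 12, 24 h. Blood into THU-pretreated heparinized tubes, centrifuged 3000 × g 15 min, plasma at -80 °C. Prodrug and gemcitabine quantified by UPLC-MS/MS. F = AUCpo×Div/AUCiv/Dpo×100%.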

Mus musculus [2] = test: Toxicity in Kunming mouse assessed as inflammatory infiltrates in cardiac muscle at 102 mg/kg, po administered once daily for 14 days by hematoxylin/eosin staining based optical microscopic analysis; type: organism-based; details: in vivo, 336 h
In short: (§1)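 Kunming mice, four per group, dosed orally once daily for 14 days with 102 mg/kg or saline control; body weight recorded every other day. Heart, liver, spleen, lung and kidney fixed in 10% buffered formalin, paraffin-embedded, sectioned, stained with hematoxylin and eosin, and examined by optical microscopy.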

[3] = Half life in rat plasma at 5 uM by HPLC method; type: ADME, cell-free
In short: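 Compound at 5 µM final in rat plasma, 20% rat hepatic homogenate or 20% rat intestinal homogenate at 37 °C for 24 h. Homogenates made by homogenizing 0.3 g saline-washed tissue in 1 mL saline, spun 13,000 rpm 4 °C 5 min. Sampled at intervals, analysed by HPLC. t1/2 = 0.693/k.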

[4] = target: T1, Organic cation/carnitine transporter 2 (Homo sapiens, UniProt O76082); test: Ratio of drug transport assessed as OCTN2 transporter mediated drug uptake in human Caco2 cells at 1 to 800 uM in presence of Na+ to drug transport assessed as OCTN2 transporter mediated drug uptake in human Caco2 cells at 1 to 800 uM in presence of N-methyl-D-glucamine; type: ADME, cell-based; details: caco-2, 800 µM
T1 sequence (O76082 whole entry): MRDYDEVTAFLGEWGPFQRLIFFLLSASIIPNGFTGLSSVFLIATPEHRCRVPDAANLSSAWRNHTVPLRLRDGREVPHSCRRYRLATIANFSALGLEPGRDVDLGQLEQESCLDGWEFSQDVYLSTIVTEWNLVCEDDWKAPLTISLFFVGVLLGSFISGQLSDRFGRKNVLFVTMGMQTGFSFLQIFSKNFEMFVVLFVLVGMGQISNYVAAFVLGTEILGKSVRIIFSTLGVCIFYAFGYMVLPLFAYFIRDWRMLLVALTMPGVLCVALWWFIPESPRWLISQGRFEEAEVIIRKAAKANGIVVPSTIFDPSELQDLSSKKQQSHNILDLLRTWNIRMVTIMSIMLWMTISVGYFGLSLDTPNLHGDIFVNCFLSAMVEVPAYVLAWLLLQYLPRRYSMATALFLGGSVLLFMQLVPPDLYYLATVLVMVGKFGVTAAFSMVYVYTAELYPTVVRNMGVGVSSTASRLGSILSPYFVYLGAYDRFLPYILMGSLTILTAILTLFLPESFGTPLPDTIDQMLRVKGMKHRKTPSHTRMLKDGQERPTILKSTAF

Mus musculus [5] = test: Toxicity in Kunming mouse assessed as […] degeneration in lung at 102 mg/kg, po administered once daily for 14 days by hematoxylin/eosin staining based optical microscopic analysis; type: organism-based; details: in vivo, 336 h; in short: as §1
Heart = test: Drug uptake in mouse heart at 102 mg/kg, po administered as single dose at 2 hrs post dose; type: ADME, organism-based; details: in vivo
In short: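 Mice, three per time point, single oral dose of 102 mg/kg (equivalent to 50 mg/kg gemcitabine). Heart, liver, spleen, lung, kidney and brain collected at 0.16, 0.5 and 2 h, rinsed in saline. 0.3 g tissue homogenized 1 min in 1 mL saline, spun 13,000 rpm 4 °C 5 min. Gemcitabine measured in supernatant.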

[6] = Stability of the compound in pH 6.8 phosphate buffer at 5 uM by HPLC method; type: physicochemical; details: pH 6.8, 5 µM
In short: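 Compound dissolved at 5 µM in phosphate buffer (pH 1.2, 6.8 or 7.4), held at 37 °C for 24 h. Aliquots taken at intervals and analysed by HPLC. t1/2 = 0.693/k from linear regression of pseudo-first-order kinetics.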

Caco-2 = test: Ratio of IC50 for cytotoxicity against human Caco2 cells in presence of L-carnitine to IC50 for cytotoxicity against human Caco2 cells in absence of L-carnitine; type: functional
[7] = target: T2, Organic cation/carnitine transporter 2 (Rattus norvegicus, UniProt O70594); test: Ratio of drug transport assessed as OCTN2 transporter mediated effective permeability in rat jejunum at 76 uM in absence of L-carnitine to drug transport assessed as OCTN2 transporter mediated effective permeability in rat jejunum at 76 uM in presence of L-carnitine; type: ADME
T2 sequence (O70594 whole entry): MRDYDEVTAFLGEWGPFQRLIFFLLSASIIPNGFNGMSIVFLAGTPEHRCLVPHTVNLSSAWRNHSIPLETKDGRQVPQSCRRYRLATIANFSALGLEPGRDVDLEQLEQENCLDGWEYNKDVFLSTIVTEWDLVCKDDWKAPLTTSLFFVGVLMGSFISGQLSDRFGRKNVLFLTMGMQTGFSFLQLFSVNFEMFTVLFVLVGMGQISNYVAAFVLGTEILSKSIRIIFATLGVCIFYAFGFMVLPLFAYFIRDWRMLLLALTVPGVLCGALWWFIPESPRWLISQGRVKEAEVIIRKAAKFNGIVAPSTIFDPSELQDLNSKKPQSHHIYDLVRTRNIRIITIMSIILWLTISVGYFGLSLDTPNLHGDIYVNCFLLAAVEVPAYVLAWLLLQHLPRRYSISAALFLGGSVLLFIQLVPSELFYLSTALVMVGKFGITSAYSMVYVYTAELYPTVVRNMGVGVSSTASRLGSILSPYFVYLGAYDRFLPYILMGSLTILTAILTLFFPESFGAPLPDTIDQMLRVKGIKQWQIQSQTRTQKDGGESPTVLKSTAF

[8] = target: T2, Organic cation/carnitine transporter 2; test: Ratio of drug transport assessed as OCTN2 transporter mediated effective permeability in rat duodenum at 76 uM in absence of L-carnitine to drug transport assessed as OCTN2 transporter mediated effective permeability in rat duodenum at 76 uM in presence of L-carnitine; type: ADME
Mus musculus [9] = test: Toxicity in Kunming mouse assessed as fibrosis in cardiac muscle at 102 mg/kg, po administered once daily for 14 days by hematoxylin/eosin staining based optical microscopic analysis; type: organism-based; details: in vivo, 336 h; in short: as §1
[10] = target: T1, Organic cation/carnitine transporter 2; test: Ratio of drug transport assessed as OCTN2 transporter mediated drug uptake in human Caco2 cells at 100 uM in absence of L-carnitine to drug transport assessed as OCTN2 transporter mediated drug uptake in human Caco2 cells at 100 uM in presence of L-carnitine; type: ADME, cell-based; details: caco-2, 100 µM
Mus musculus [11] = test: Toxicity in Kunming mouse assessed as fibrosis in hepatocytes at 102 mg/kg, po administered once daily for 14 days by hematoxylin/eosin staining based optical microscopic analysis; type: organism-based; details: in vivo, 336 h; in short: as §1
Mus musculus [12] = test: Toxicity in Kunming mouse assessed as inflammatory infiltrates in hepatocytes at 102 mg/kg, po administered once daily for 14 days by hematoxylin/eosin staining based optical microscopic analysis; type: organism-based; details: in vivo, 336 h; in short: as §1

C[N+](C)(C)CC(CC(=O)[O-])OC(=O)CCCCC(=O)Nc1ccn([C@@H]2O[C@H](CO)[C@@H](O)C2(F)F)c(=O)n1 (some centres undefined)
Tmax [1]: 1.3 h
Activity (Mus musculus [2]): Non-Toxic
half-life at 5 µM [3]: 6.2 h
Ratio [4]: 2 to 10
Activity (Mus musculus [5]): Non-Toxic
Drug uptake (Heart): Not Active
Stability [6]: Stable
Ratio IC50 (Caco-2): 8
Ratio [7]: 11
Ratio [8]: 11
Activity (Mus musculus [9]): Non-Toxic
Ratio [10]: 2.2 to 3.7
Activity (Mus musculus [11]): Non-Toxic
Activity (Mus musculus [12]): Non-Toxic
